Screening results deposited in PubChem by Sanford-Burnham Center for Chemical Genomics.
CCR6 antagonist = blocks CCL20-driven beta-arrestin recruitment at human CCR6; P51684; CHO-K1 CCR6 PathHunter beta-arrestin, luminescence, CCL20-stimulated; inhibition, % at 20 µM; 340,000 compounds, 0.49% hits; AID 493098;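 active = compounds whose inhibition of the agonist-driven luminescence signal at 20 µM reaches about 50%, limit read from the data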;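 note: cells stimulated with CCL20 at 14 nM final; plate controls were DMSO with CCL20 for no effect and DMSO without agonist for full effect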
Target sequence (P51684 whole entry, looked up): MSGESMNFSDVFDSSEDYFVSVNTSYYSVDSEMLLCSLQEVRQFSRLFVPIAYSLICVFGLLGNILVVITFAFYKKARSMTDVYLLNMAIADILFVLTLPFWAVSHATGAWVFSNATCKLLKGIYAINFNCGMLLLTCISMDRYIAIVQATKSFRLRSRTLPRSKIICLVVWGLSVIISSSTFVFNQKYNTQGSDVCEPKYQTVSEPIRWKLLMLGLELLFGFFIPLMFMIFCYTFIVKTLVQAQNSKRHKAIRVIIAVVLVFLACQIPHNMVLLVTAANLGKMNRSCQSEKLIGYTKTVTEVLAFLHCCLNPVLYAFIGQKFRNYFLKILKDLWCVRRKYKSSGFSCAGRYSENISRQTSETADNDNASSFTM
APJ antag = APJ receptor antagonism. CHO-K1 APJ beta-arrestin complementation, luminescence. AID 2521. 330,000 compounds, 0.32% hits. P35414. inhibition, % at 20 µM;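 active = inhibition above about 40% at 20 µM, limit read from the data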;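 note: cells challenged with 10 nM apelin-13 agonist together with compound; plate controls were apelin-13 plus DMSO wells for no effect and DMSO wells lacking apelin-13 for full effect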
EBI2 antag = blocks human EBI2 receptor beta-arrestin signaling. P32249. EBI2 beta-arrestin recruitment, luminescence, 7a,25-OHC stimulated. inhibition, % at 5 µM. 360,000 compounds, 0.81% hits. AID 651636; in the data active = inhibition above about 38%;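 note: enzyme fragment complementation signal reports receptor beta-arrestin coupling in cells; 0% = agonist plus DMSO wells and 100% = wells without agonist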
APJ ag = activates the human apelin receptor APJ | P35414 | CHO-K1 APJ PathHunter beta-arrestin, luminescence; 0% DMSO wells, 100% apelin | activation, % at 20 µM | 330,000 compounds, 0.11% hits | AID 2520;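 active = activation more than six SD over the plate average, tested at 20 µM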;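 note: 0% = DMSO alone and 100% = apelin-13 at 10 nM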
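Material: CHO-K1 APJ beta-arrestin complementation cell line; Input: cell density 1000 per well; Incubation: compound stimulation 90 min at 25 °C, detection 60 min; Signal: luminescence from split beta-galactosidase complementation, Galacton Star/Emerald II substrate; Controls: DMSO-only wells as negative, 10 nM Apelin-13 as positive control.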
CXCR6 block = blocks human CXCR6 beta-arrestin recruitment | O00574 | CHO-K1 PathHunter CXCR6 beta-arrestin, luminescence | inhibition, % at 20 µM | 360,000 compounds, 0.36% hits; in the data active = inhibition above about 34%, passing the limit was not always enough;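 note: antagonist mode with CXCL16 agonist at 10 nM final; 0% = 10 nM CXCL16 with DMSO and 100% = unstimulated wells without agonist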
EBI2 conf = EBI2 (human) antagonism, single concentration confirmation; inhibition, % at 5 µM; 2,400 compounds, 29% hits; shares compounds with EBI2 antag; EBI2 beta-arrestin luminescence, 7a,25-OHC antagonism;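 active = inhibition of at least 50%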
EBI2 ag = EBI2 agonism counter-screen; shares compounds with EBI2 antag; EBI2-expressing cells, agonist mode, luminescence, 60 min; 0% vehicle, 100% 7α,25-dihydroxycholesterol control; activation, % at 5 µM; 2,400 tested, under 10 active; AID 652000;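 active = activation of at least 50%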
bGal counter = counter-screen for EBI2 antagonists: E. coli beta-galactosidase inhibition. shares compounds with EBI2 antag. purified beta-galactosidase, luminescent Galacton Star, 15 min. inhibition, % at 5 µM. 2,400 compounds, 1% hits. AID 652176;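 active = replicate-average signal at least 3 plate SD below neutral wells, shown as high inhibition, flagging enzyme-inhibiting false positives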;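 note: 0% = DMSO wells with enzyme and 100% = wells lacking enzyme; higher means stronger loss of beta-gal luminescence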
* hit, by the source's call; nt = no result given; ! = not confirmed by another sample. Rows were chosen to be rich in hits. Some 1.5% of all compounds tested hit in one or more screens of this group.

SMILES	CCR6 antagonist	APJ antag	EBI2 antag	APJ ag	CXCR6 block	EBI2 conf	EBI2 ag	bGal counter
Cc1cc(C)n(-c2nc(SCC(=O)O)c3c4c(sc3n2)COC(C)(C)C4)n1	10	-8	18	0	-5	nt	nt	nt
O=C1C=C(c2cc(C(F)(F)F)cc(C(F)(F)F)c2)C[C@@H](c2ccc(Cl)cc2)C1	5	11	60*	-1	6	37	-1	-15
C#Cc1cccc(NC(=O)c2ccc3c(c2)C(=O)N(Cc2cccnc2)C3=O)c1	-12	-14	45*	10	-15	20	1	9
CN(CCC#N)C(=O)COC(=O)c1cccnc1Nc1ccccc1F	13	13	-10	-2	-4	nt	nt	nt
CCOC(=O)N1CCN(CC(=O)Nc2cc(OCC)ccc2OCC)CC1	9	-3	3	-1	-3	nt	nt	nt
Cc1ccc(NC(NC(=O)Cc2ccccc2)C(Cl)(Cl)Cl)cc1 (stereo not drawn)	21	nt	44*	nt	6	6	1	5
CCOc1ccc(CCNC(=O)COC(=O)c2cc(OC)c(OC)cc2[N+](=O)[O-])cc1OCC	15	7	1	2	-5	nt	nt	nt
CCC(C)c1ccc(NC(=S)Nc2ccc(OC)cc2)cc1 (stereo not drawn)	9	-6	53*	-1	7	49	2	4
CCOC(=O)c1ccc(N=c2sc(C(=O)OC)cc(=O)n2CCCN2CCOCC2)cc1	10	14	68*	-4	10	67*!	0	-12
Cc1ccc(-c2cc3nc(-c4ccccc4)cc(NCCCO)n3n2)cc1	nt	nt	47*	nt	6	35	0	-10
CC1=C(c2ccc(F)cc2)[N+](=O)C(C)(C)N1[O-]	-7	-111	-10	5	-8	nt	nt	nt
Cc1cc(C(=O)OCC(=O)Nc2cc(S(=O)(=O)N3CCOCC3)ccc2Cl)c(C)o1	4	11	9	-3	-1	nt	nt	nt
COc1cc(/C=C2/C(=O)NN(c3ccc(C)c(Cl)c3)C2=O)cc([N+](=O)[O-])c1O	42	37	5	-6	37	nt	nt	nt
CC(C)CC(=O)N1CCN(C(=O)c2ccc(-c3ccccc3)cc2)CC1	-5	16	74*	0	-18	25	0	7
CCN(CC(=O)NCc1ccc(Cl)cc1)C(=O)/C=C/c1ccc(C#N)cc1	10	9	51*	0	-2	34	0	7
O=C(C[C@H]1C/C=C\C[C@H](NC(=O)OCC2c3ccccc3-c3ccccc32)C(=O)OC[C@H]2CCCN2C1=O)NCCO	0	-11	8	-2	-10	nt	nt	nt
Cc1ccc2nc(-c3cccc(SC4CCCCC4)c3)c(NC3CCCCC3)n2c1	34	4	31	-1	17	nt	nt	nt
c1ccc(-c2cn(-c3ccccc3)c3ncnc(NCCCN4CCOCC4)c23)cc1	10	13	62*	0	8	18	-1	-10
Cc1ccccc1NS(=O)(=O)c1ccc(S(=O)(=O)N2CCCC2)cc1	nt	nt	-4	nt	0	nt	nt	nt
CC(=O)Nc1ccc(SCC(=O)Nc2oc(C)c3c(C)n[nH]c(=O)c23)cc1	13	16	-19	6	-11	nt	nt	nt
O=C(CCCc1cccs1)NCCc1c[nH]c2ccccc12	18	-1	46*	1	3	20	3	2
COC(=O)C(C#N)c1nc2ccccc2nc1N1CCN(Cc2ccc3c(c2)OCO3)CC1 (stereo not drawn)	nt	-5	nt	-1	nt	nt	nt	nt
COC(=O)CSc1nnc([C@H](Cc2ccccc2)NC(=O)OC(C)(C)C)o1	-2	-15	-1	0	-2	nt	nt	nt
CC(C)CCNC(=O)/C=C/c1ccc(Br)cc1	16	12	47*	-1	-3	50	-1	-22
